The results in this text go back to ChEMBL document CHEMBL1128298, “Synthesis and evaluation of pharmacological and pharmacokinetic properties of monopropyl analogs of 5-, 7-, and 8-[[(trifluoromethyl)sulfonyl]oxy]-2-aminotetralins: central dopamine and serotonin receptor activity” (J Med Chem, 1995).

Data set [1] is described as follows: Plasma half life was determined in rats. The data set is classed as ADME, organism-based. As to conditions: rat. The method, boiled down:
(§1)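 Rats with arterial catheters, dosed 24 h after surgery. Dosing po by gavage after 18 h fast, or iv; doses 25 µmol/kg po and 5 µmol/kg iv. Blood sampled 5 min–12 h and analysed by GC-MS after dichloromethane extraction at pH 11, in duplicate. Bioavailability from po/iv AUC ratio; half-life estimated graphically from the elimination phase after oral dosing.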

Data set [2] concerns the target D(3) dopamine receptor (Homo sapiens, UniProt P35462). The experiment in a line: In vitro binding affinity towards Dopamine receptor D3 by using [3H]spiperone as radioligand. In a few lines:
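Radioligand competition binding at cloned mammalian receptors expressed in CHO-K1 cells, 1 h at room temperature, pH 7.4. D2 [3H]U86170 1 nM in 20 mM HEPES/10 mM MgSO4. D3 [3H]spiperone 0.5 nM in HEPES/MgCl2/NaCl/EDTA. Filtration and scintillation counting; 11 concentrations in duplicate; IC50 by nonlinear fit converted to Ki via Cheng–Prusoff.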

For data set [3], the system named is Rattus norvegicus. The experiment in a line: […] decrease in the accumulation of DOPA (3,4-dihydroxyphenylalanine) in rat limbic brain; partial response at 50 uM/Kg. In kind it is functional, organism-based. In a few lines: (§2)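 Male Sprague-Dawley rats (200–300 g) pretreated with reserpine 5 mg/kg sc 18 h before test drug. Test drug sc 60 min and NSD 1015 30 min before decapitation. DOPA and 5-HTP in limbic, striatal and hemispheral brain areas determined by HPLC with electrochemical detection. ED50 (µmol/kg) is the dose producing half-maximal decrease, from sigmoidal fit to dose–response curves, with 95% confidence limits.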

Data set [4] concerns the target T1, D(2) dopamine receptor (Homo sapiens, UniProt P14416).
The species named for data set [5] is Rattus norvegicus. The data set is described as follows: […] decrease in the accumulation of 5-HTP (5-Hydroxytryptophan) in rat hemispheral brain. In kind it is functional. In a few lines: as §2
In data set [6] the target is T2, 5-hydroxytryptamine receptor 1D (Homo sapiens, UniProt P28221). The data set is described as follows: In vitro binding affinity towards 5-hydroxytryptamine 1D receptor alpha by using [3H]-5-HT as radioligand.
T2 sequence (P28221 whole entry): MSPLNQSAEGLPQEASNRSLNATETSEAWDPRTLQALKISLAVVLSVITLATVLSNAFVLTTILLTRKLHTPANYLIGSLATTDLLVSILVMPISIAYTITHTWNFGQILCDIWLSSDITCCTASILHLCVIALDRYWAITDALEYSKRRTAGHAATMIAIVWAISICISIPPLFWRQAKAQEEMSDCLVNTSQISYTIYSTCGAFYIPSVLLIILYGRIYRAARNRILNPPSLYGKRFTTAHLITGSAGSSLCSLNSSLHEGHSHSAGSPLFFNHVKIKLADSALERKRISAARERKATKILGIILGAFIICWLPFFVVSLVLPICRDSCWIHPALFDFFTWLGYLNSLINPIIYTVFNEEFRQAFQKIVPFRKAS
The target in data set [7] is T3, 5-hydroxytryptamine receptor 1A (Mus musculus, UniProt Q64264).
T3 sequence (Q64264 whole entry): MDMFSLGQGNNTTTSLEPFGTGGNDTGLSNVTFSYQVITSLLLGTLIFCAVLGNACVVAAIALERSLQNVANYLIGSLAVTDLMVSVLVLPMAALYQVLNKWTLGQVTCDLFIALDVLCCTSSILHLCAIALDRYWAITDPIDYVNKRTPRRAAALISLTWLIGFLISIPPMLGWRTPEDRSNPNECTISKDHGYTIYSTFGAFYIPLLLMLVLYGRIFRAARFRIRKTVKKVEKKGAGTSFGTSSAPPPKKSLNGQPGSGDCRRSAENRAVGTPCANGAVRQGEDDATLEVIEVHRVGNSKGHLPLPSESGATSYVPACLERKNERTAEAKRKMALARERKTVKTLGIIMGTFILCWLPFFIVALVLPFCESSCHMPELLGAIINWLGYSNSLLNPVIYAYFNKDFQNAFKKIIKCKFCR
The data set is described as follows: In vitro binding affinity towards 5-hydroxytryptamine 1A receptor by using [3H]-8-OH-DPAT as radioligand. The method, boiled down:
(§3)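 Radioligand competition binding at cloned mammalian receptors expressed in CHO-K1 cells, 1 h at room temperature, pH 7.4. Ligands: 5-HT1A [3H]-8-OH-DPAT 1 nM in 50 mM Tris/10 mM MgCl2. 5-HT1Dα/β [3H]-5-HT 1.7 nM in Tris/MgCl2/EDTA/0.1% ascorbate. D2 [3H]U86170 1 nM in 20 mM HEPES/10 mM MgSO4. D3 [3H]spiperone 0.5 nM in HEPES/MgCl2/NaCl/EDTA. Filtration and scintillation counting; 11 concentrations in duplicate; IC50 by nonlinear fit converted to Ki via Cheng–Prusoff.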

A short description of data set [8]: Plasma clearance was determined for the compound in rats. The data set is classed as ADME, organism-based. As to conditions: rat. The method, boiled down: as §1
Data set [9] concerns Rattus norvegicus. The data set is described as follows: […] decrease in the accumulation of DOPA (3,4-dihydroxyphenylalanine) in rat striatal brain; partial response at 50 uM/Kg. In kind it is functional, organism-based. The method, boiled down: as §2
For data set [10], the target named is T1, D(2) dopamine receptor. The experiment in a line: In vitro binding affinity towards Dopamine receptor D2 by using [3H]spiperone as radioligand.
In data set [11] the test system is Rattus norvegicus. The experiment in a line: […] decrease in the accumulation of DOPA (3,4-dihydroxyphenylalanine) in rat hemispheral brain; partial response at 50 uM/Kg. The data set is classed as functional, organism-based. The method, boiled down:
as §2

Data set [12] in a line: Oral bioavailability in rat. In kind it is ADME, organism-based. The following applies: in vivo. In a few lines:
as §1

Data set [13] addresses T2, 5-hydroxytryptamine receptor 1D. The data set is described as follows: In vitro binding affinity towards 5-hydroxytryptamine 1D receptor alpha by using [3H]5-HT as radioligand.
For data set [14], the system named is Rattus norvegicus. The experiment in a line: […] decrease in the accumulation of DOPA (3,4-dihydroxyphenylalanine) in non pretreated rat striatal brain at dose 0.25 umol/kg. The data set is classed as functional. More on the design: scale not given: the % may be the effect or the level left. The method, boiled down:
(§4)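 Male Sprague-Dawley rats (200–300 g) without reserpine. Test drug sc, or po by gavage after 18 h fast. NSD 1015 decarboxylase inhibition before decapitation. DOPA and 5-HTP in limbic and striatal regions measured by HPLC-electrochemical detection. Results given as percent of saline controls, mean ± SEM, n = 16 controls and 4 treated.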

Data set [15] relates to Rattus norvegicus. The data set is described as follows: […] decrease in the accumulation of 5-HTP (5-Hydroxytryptophan) in non pretreated rat striatal brain at dose 0.25 umol/kg. In kind it is functional. More on the design: scale not given: the % may be the effect or the level left. The method, boiled down: as §4
The test system of data set [16] is Rattus norvegicus. The experiment in a line: behavioral syndrome(flat body posture and forepaw treading) at 0.25 µmol/kg.
The species named for data set [17] is Rattus norvegicus. The data set is described as follows: […] decrease in the accumulation of 5-HTP (5-Hydroxytryptophan) in rat striatal brain. In kind it is functional. In a few lines:
as §2

Data set [18] deals with Rattus norvegicus. The experiment in a line: […] decrease in the accumulation of DOPA (3,4-dihydroxyphenylalanine) in non pretreated rat limbic brain at dose 0.25 umol/kg. In kind it is functional. More on the design: scale not given: the % may be the effect or the level left. In a few lines: as §4
The species named for data set [19] is Rattus norvegicus. The data set is described as follows: post-synaptic activity was determined by locomotor activity (LMA) in Non pretreated rats. The data set is classed as functional. The method, boiled down: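 Nonpretreated male Sprague-Dawley rats; test drug sc in the neck or po by gavage, n = 4. Placed singly in photocell motility meters immediately after dosing; activity recorded for 30 min. Results expressed as percent of saline controls.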

Data set [20] deals with Rattus norvegicus. The data set is described as follows: behavioral syndrome(flat body posture and forepaw treading) at 0.25 umol/Kg.
For data set [21], the system named is Rattus norvegicus. The experiment in a line: uM/kg. In kind it is functional.
The test system of data set [22] is Rattus norvegicus. The experiment in a line: […] decrease in the accumulation of 5-HTP (5-Hydroxytryptophan) in non pretreated rat limbic brain at dose 0.25 umol/kg. In kind it is functional. Further details: scale not given: the % may be the effect or the level left. In a few lines: as §4
Data set [23] concerns Rattus norvegicus. The data set is described as follows: […] decrease in the accumulation of DOPA (3,4-dihydroxyphenylalanine) in rat limbic brain;Inactive at 50 uM/Kg. The data set is classed as functional, organism-based. The method, boiled down: as §2
Data set [24] relates to Rattus norvegicus. The experiment in a line: (§5) […] decrease in the accumulation of 5-HTP (5-uM/Kg. The data set is classed as functional, organism-based.
In data set [25] the target is T2, 5-hydroxytryptamine receptor 1D. The experiment in a line: In vitro binding affinity towards 5-HT1D alpha receptor by using [3H]5-HT as radioligand. In a few lines:
as §3

Data set [26] concerns the target T1, D(2) dopamine receptor. The data set is described as follows: In vitro binding affinity towards dopamine D2 receptor by using [3H]U-86170 as radioligand. The method, boiled down: as §3
The subject of data set [27] is Rattus norvegicus. The data set is described as follows: […] decrease in the accumulation of DOPA (3,4-dihydroxyphenylalanine) in rat hemispheral brain;Inactive at 50 uM/Kg. In kind it is functional, organism-based. In a few lines:
as §2

For data set [28], the system named is Rattus norvegicus. The description is as §5. In kind it is functional, organism-based. This is another data set of the same source.
The species named for data set [29] is Rattus norvegicus. The data set is described as follows: post-synaptic activity was determined by locomotor activity (LMA) in reserpine pretreated rats and no. of counts/30 min was reported (***p<0.005). The data set is classed as functional.
In data set [30] the test system is Rattus norvegicus. The data set is described as follows: […] decrease in the accumulation of DOPA (3,4-dihydroxyphenylalanine) in rat striatal brain;Inactive at 50 uM/Kg. The data set is classed as functional, organism-based. The method, boiled down:
as §2

Active and inactive are the calls of the source. The calls are words filed in the database; no cut-off is given here. Bounds are passed on as bounds.

T1 sequence (P14416 whole entry): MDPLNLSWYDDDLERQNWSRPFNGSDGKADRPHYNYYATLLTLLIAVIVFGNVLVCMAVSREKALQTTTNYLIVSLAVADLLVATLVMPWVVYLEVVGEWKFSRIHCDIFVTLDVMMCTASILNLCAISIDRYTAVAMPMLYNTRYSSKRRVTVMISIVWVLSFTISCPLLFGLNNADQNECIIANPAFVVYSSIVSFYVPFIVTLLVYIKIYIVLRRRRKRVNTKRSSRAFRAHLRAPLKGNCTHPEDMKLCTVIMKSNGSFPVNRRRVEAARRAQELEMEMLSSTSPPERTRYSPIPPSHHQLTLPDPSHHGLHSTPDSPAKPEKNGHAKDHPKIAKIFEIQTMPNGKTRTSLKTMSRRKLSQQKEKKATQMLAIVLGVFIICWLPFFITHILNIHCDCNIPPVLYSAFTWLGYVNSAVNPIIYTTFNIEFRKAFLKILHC
Sequence of D(3) dopamine receptor (P35462 whole entry): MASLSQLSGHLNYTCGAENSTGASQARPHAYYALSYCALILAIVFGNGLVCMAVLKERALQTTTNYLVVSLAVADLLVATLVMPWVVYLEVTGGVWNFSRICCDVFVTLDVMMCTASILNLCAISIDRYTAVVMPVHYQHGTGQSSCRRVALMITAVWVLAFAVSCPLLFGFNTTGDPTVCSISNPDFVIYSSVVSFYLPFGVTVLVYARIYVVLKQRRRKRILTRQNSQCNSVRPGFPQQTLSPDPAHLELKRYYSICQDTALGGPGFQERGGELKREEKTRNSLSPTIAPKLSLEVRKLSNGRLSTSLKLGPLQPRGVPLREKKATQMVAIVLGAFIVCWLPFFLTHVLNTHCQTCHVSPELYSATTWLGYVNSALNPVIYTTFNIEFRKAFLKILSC

Broadly, the half-life is the time in which the quantity being followed falls by half. The Ki is a dissociation constant, usually derived from enzyme kinetics or from competition with a known ligand. In general, ED50 refers to the midpoint of the dose-response relation. The term clearance denotes the volume of plasma or blood freed of the substance per unit of time. In general, bioavailability refers to dose-corrected exposure relative to a reference, in per cent. In the case of `CCCN(CCC)C1CCc2cccc(OS(=O)(=O)C(F)(F)F)c2C1` (racemic), in [1], the half-life was found to be 1.5 h. The Ki in [2] was 273 nM; in data set [4], 62 nM; in data set [6] it was 127 nM; in [7], 0.8 nM; in data set [10] it was above 413 nM; in data set [13], 12 nM. Also, the ED50 entry in data set [3] is “Weak activity”; in data set [5], 13.8 µmol/kg; in data set [9] it was “Weak activity”; in data set [11], “Weak activity”. In [8], this compound yielded a clearance of 57 mL/min/kg. The same compound had a bioavailability in [12] of 11.2%.
Regarding `CCCN(CCC)[C@@H]1CCc2cccc(O)c2C1`, the Control amounted to 80% in data set [14], 48% in data set [15], 94% in data set [18] and 50% in [22]. Further, the “No. of rats with 5-HT syndrome” value in data set [16] and in data set [20] was 4 each time. In data set [1], this compound showed a half-life of 1.2 h. The ED50 in data set [17] is 0.047 µmol/kg; in [3] it was “Weak activity”; in [5], 0.05 µmol/kg; in [9], “Weak activity”; in [11] it was “Weak activity”. Besides, the “Locomotor activity (% of saline control)” value in [19] is given as 64%. Also, the “No. of rats displaying DA syndrome” value in data set [21] came out at 0. For the same compound, the affinity in data set [7] corresponds to a Ki of 0.5 nM. In [12], this compound registered a bioavailability of 2.4%.
Consider `CCCN[C@@H]1CCc2ccc(OS(=O)(=O)C(F)(F)F)cc2C1.Cl`, for which the ED50 result in data set [23], in data set [27] and in data set [30] was “inactive” each time. Besides, the 50% effective dose (ED50) entry in data set [24] and in [28] was “Weak activity” each time. Further, the Ki in data set [2] was 359 nM; in data set [25] it was 125 nM; in data set [6], 340 nM; in data set [26], 50 nM; in data set [7], 222 nM. The “No. of rats displaying DA syndrome” value in data set [21] was determined as 4. Also, in data set [29], the Counts/30 min is 2153.
`CCCNC1CCc2cccc(OS(=O)(=O)C(F)(F)F)c2C1` (racemic): the Ki in [2] was 691 nM; in [4], 108 nM; in [7], 2.8 nM; in [10], above 413 nM; in data set [13] it was 15 nM.
